In ChEMBL document CHEMBL1833799, “Glionitrin B, a cancer invasion inhibitory diketopiperazine produced by microbial coculture” (2011):
Active and inactive are the calls of the source. The calls are words filed in the database; no cut-off is given here.

Tests used:
DU-145 [1] = assay: Cytotoxicity against human DU145 cells at 0.25 to 8 uM after 24 hrs by cell counting kit analysis; type: functional, cell-based
In short: (§1)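 DU145 cells cultured at 37 °C in humidified 5% CO2 with serum and penicillin/streptomycin. Cells treated with a range of compound concentrations for 24 h, then viability read with Cell Counting Kit-8 per the manufacturer. Viability expressed relative to an untreated group. Paclitaxel (0.1 μM) served as positive control.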

DU-145 [2] = assay: Antiinvasive activity against human DU145 cells at 0.2 uM after 24 hrs by cell invasion assay; type: functional, cell-based
In short: (§2)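 DU145 prostate cancer cells grown at 37 °C, humidified 5% CO2, in medium with serum, 100 units/mL penicillin and 100 μg/mL streptomycin. Cells exposed to compound for 24 h, then in vitro invasiveness measured with a commercial cell invasion assay kit per the maker's protocol. Inhibition expressed relative to an untreated group.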

DU-145 [3] = assay: Cytotoxicity against human DU145 cells at 2.5 to 80 uM after 24 hrs by cell counting kit analysis; type: functional, cell-based; in short: as §1
DU-145 [4] = assay: Inhibition of human DU145 cells invasion at 60 uM after 24 hrs by cell invasion assay; type: functional; conditions: DU-145, 24 h; in short: as §2
DU-145 [5] = assay: Antiinvasive activity against human DU145 cells at 15 to 60 uM after 24 hrs by cell invasion assay; type: functional, cell-based; in short: as §2
DU-145 [6] = assay: Decrease in MMP9 mRNA level in human DU145 cell by RT-PCR analysis; type: functional, cell-based
In short: (§3)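 DU145 cells were exposed to compounds for 18 h. Total RNA was isolated by spin column and reverse-transcribed to cDNA. PCR used 100 ng cDNA aliquots: 94 °C for 5 min, then 32 cycles of 94 °C for 30 s, 58 °C for 30 s and 72 °C for 1 min. Products were assessed for MMP-2 and MMP-9 transcript levels.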

DU-145 [7] = assay: Decrease in MMP2 mRNA level in human DU145 cell by RT-PCR analysis; type: functional, cell-based; in short: as §3
DU-145 [8] = assay: Antiinvasive activity against human DU145 cells after 24 hrs by cell invasion assay; type: functional, cell-based
In short: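 DU145 cells grown with serum, 100 units/mL penicillin and 100 μg/mL streptomycin at 37 °C in humidified 5% CO2. Cells were exposed to test compounds at the indicated concentrations for 24 h. In vitro invasiveness was then measured with a commercial cell invasion kit per the manufacturer's protocol and expressed as inhibition relative to an untreated group.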

DU-145 [9] = assay: Cytotoxicity against human DU145 cells at 0.1 uM after 24 hrs by cell counting kit analysis; type: functional
In short: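 DU145 cells were cultured in serum-supplemented medium with penicillin/streptomycin at 37 °C in 5% CO2. They were exposed to a range of compound concentrations for 24 h. Viability was read with the CCK-8 kit per the manufacturer's instructions and expressed as a percentage of an untreated group. Paclitaxel at 0.1 μM served as the positive control.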

| Compound | Activity (DU-145 [1]) | Activity (DU-145 [2]) | Activity (DU-145 [3]) | inhibition at 60 µM (DU-145 [4]) [%] | also measured |
| --- | --- | --- | --- | --- | --- |
| CN1C(=O)[C@@]23Cc4ccc([N+](=O)[O-])cc4N2C(=O)[C@@]1(CO)SS3 | Active | inactive | Active |  |  |
| CN1C(=O)[C@]23CC4=CC=C[C@H](O)[C@H]4N2C(=O)[C@@]1(CO)SS3 | Active | inactive | Active |  |  |
| CS[C@]1(CO)C(=O)N2[C@H]3C(=CC=C[C@@H]3O)C[C@@]2(SC)C(=O)N1C [BIS(DETHIO)BIS(METHYLTHIO)GLIOTOXIN] |  |  | inactive | 22 | Activity (DU-145 [5]): inactive |
| CS[C@@]1(CO)C(=O)N2c3cc([N+](=O)[O-])ccc3C[C@]2(SC)C(=O)N1C [GLIONITRIN B] |  |  | inactive | 46 | Activity (DU-145 [6]): Dose-dependent effect; Activity (DU-145 [7]): Dose-dependent effect; Activity (DU-145 [8]): Dose-dependent effect |
| CC(=O)O[C@H]1C(=O)[C@@]2(C)[C@H]([C@H](OC(=O)c3ccccc3)[C@]3(O)C[C@H](OC(=O)[C@H](O)[C@@H](NC(=O)c4ccccc4)c4ccccc4)C(C)=C1C3(C)C)[C@]1(OC(C)=O)CO[C@@H]1C[C@@H]2O [PACLITAXEL] |  |  |  |  | Activity (DU-145 [9]): 18.9% |
